Bioassay records as filed in PubChem.
STAT1 inh-1: STAT1 signaling inhibitors, primary screen, cell-based, HTS, luciferase reporter | NIH 3T3 STAT1-luciferase reporter, IFN-gamma, luminescence | inhibition, % at 5.5 µM | actives 0.35% (n = 200,000) | AID 920, 2007;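 active = inhibition above a set limit, the mean inhibition across all tested compounds plus 3 SD, cut at about 34% in these data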;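 note: 0% = IFN-gamma with DMSO and 100% = IFN-gamma with 300 µM nifuroxazide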
APP 5'UTR act: activators of APP 5'UTR luciferase reporter, primary screen, SH-SY5Y cells; SH-SY5Y APP 5'UTR luciferase reporter, luminescence; zero percent = DMSO vehicle wells; activation, % at 2 µM; actives 1% (n = 190,000); AID 1276, 2008;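 active = activation above a set limit, based on mean plus 3 SD of controls, cut at about 140% in these data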
STAT1 act-1: STAT1 signaling activators, primary screen, cell-based, HTS, luciferase reporter. NIH 3T3 STAT1-luciferase reporter, IFN-gamma, luminescence; 100% = IFN-gamma alone, no compound. activation (% of control), % at 5.5 µM. actives 2.6% (n = 200,000). AID 932, 2007;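 active = activation above the screen-wide mean activation plus 3 SD, cut at about 130% in these data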;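 note: raw ratio to IFN-gamma control signal so 100% means no change and 0% no light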
STAT3 blocker: IL-6 driven STAT3 reporter inhibitors, primary screen, U3A cells, luciferase, luminescence, MLSCN library | IL-6 STAT3-luciferase reporter; host cell line lacks STAT1 | AID 862, 2007 | inhibition, % at 5.5 µM | actives 0.89% (n = 190,000);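 active = inhibition above the mean inhibition across all screened compounds plus 3 SD, cut at about 44% in these data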;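 note: 0% = DMSO only wells and 100% = 100 µM nifuroxazide control wells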
NF-kB neuron act: activators of NF-kB expression in neurons, primary screen, cell-based, HTS. human neuronal cells, NF-kB reporter expression; stronger effect = higher value. fold change at 12.5 µM. actives 1.6% (n = 190,000). AID 1239, 2008; in the data active = fold change above about 3.3
STAT3 act-1: IL-6 driven STAT3 reporter potentiators, primary screen, U3A cells, luciferase, luminescence, MLSCN library. IL-6 STAT3-luciferase reporter; 100% = signal with IL-6 EC80 alone. actives 0.91% (n = 190,000). activation (% of control), % at 5.6 µM;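 active = activation above the screen-wide mean of compound activation plus 3 SD, cut at about 130% in these data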;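 note: 0% = background luminescence of wells with medium and substrate only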
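Material: human U3A cells carrying STAT3-luciferase construct. Measured by: reporter luminescence signal. Timing: compound 1 h, then IL-6 6 h at 37 °C.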
STAT3 act-2: STAT3 reporter potentiators, retest of hits, confirmation, U3A cells, luciferase, luminescence. shares compounds with STAT3 act-1. IL-6 potentiation; U3A cells lack STAT1; 100 means same as IL-6 alone. potentiation (% of control), % at 5.7 µM. actives 64% (n = 1,200);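 active = percent activation of the STAT3 luciferase reporter above a set limit taken from the earlier primary screen, cut at about 130% in these data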;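 note: 0% = background signal of medium plus substrate and 100% = median of IL-6 with DMSO wells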
NFkB act 2: NF-kB reporter activators in human cells, counter-screen for STAT3 activator project; actives 11% (n = 1,200); NF-kappaB reporter activation; activation (% of control), % at 5.7 µM; shares compounds with STAT3 act-1; in the data active = activation above about 120%;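 note: reporter induced by TNF-alpha stimulation; 100% = median of stimulated DMSO wells and 0% = no signal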
STAT1 act-2: STAT1 reporter activators, IFN-gamma induced, counter-screen for STAT3 activator project, cell-based, NIH 3T3, luciferase luminescence; activation (% of control), % at 5.7 µM; shares compounds with STAT3 act-1; NIH 3T3 STAT1-luciferase reporter; actives 13% (n = 1,200);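 active = activation above the solvent-only control well mean plus 3 SD, set per screening run, cut at about 120% in these data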;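 note: 100% = IFN-gamma with DMSO median signal so 100% means no change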
STAT1 inh-2: STAT1 signaling inhibitors, confirmation, cell-based, HTS, luciferase reporter | shares compounds with STAT1 inh-1 | NIH 3T3 STAT1-luciferase reporter, IFN-gamma, luminescence | inhibition, % at 5.5 µM | actives 55% (n = 200) | AID 1263, 2008;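 active = triplicate mean inhibition exceeding the hit cutoff computed for the primary STAT1 screen, cut at about 35% in these data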;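 note: 0% = DMSO with IFN-gamma and 100% = 300 µM nifuroxazide with IFN-gamma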
NFkB inh STAT1ct: NF-kB reporter inhibitors, TNF-alpha stimulated, counter-screen for STAT1 inhibitor project, cell-based, HEK293T, luciferase luminescence; AID 1303, 2008; inhibition, % at 5.7 µM; actives 30% (n = 200); TNF-alpha induced; shares compounds with STAT1 inh-1;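 active = inhibition above the mean of solvent-only control wells plus 3 SD of those wells, cut at about 15% in these data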;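 note: 0% = DMSO with TNF-alpha and 100% = MG-132 control with TNF-alpha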
STAT3 inh 2: STAT3 reporter inhibition by STAT1 hits, counter-screen for STAT1 inhibitor project, U3A cells, luciferase, luminescence, triplicate | shares compounds with STAT1 inh-1 | actives 20% (n = 200) | inhibition, % at 5.7 µM | IL-6 STAT3 luciferase reporter; cells lacking STAT1;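 active = inhibition above the mean of solvent-only control wells plus 3 SD, set per campaign, cut at about 25% in these data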;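 note: 0% = IL-6 plus DMSO and 100% = IL-6 plus nifuroxazide control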
Starred values were filed as active, the others as inactive; x = no result given. Only some compounds are listed: those with a hit (about 4.9% of all), similar ones and a draw of the others.

SMILES	STAT1 inh-1	APP 5'UTR act	STAT1 act-1	STAT3 blocker	NF-kB neuron act	STAT3 act-1	STAT1 inh-2	NFkB inh STAT1ct	STAT3 inh 2	others
CN(C)c1cc[n+](CC(=O)Nc2ccc(Oc3ccccc3)cc2)cc1	-1	-13	101	12	0.7	95	x	x	x
COc1ccc(CNc2ncnc3cc(Cl)ccc23)cc1OC	41*	7	62	4	0.72	107	35*	12	-16
CCOC(=O)N1CCN(C(=O)c2ccc(Cn3c(=S)[nH]c4cc(OCC)c(OCC)cc4c3=O)cc2)CC1	45*	4	58	22	0.55	89	61*	30*	19
CC1(C)N=C(N)N=C(N)N1c1ccc(F)cc1F	-4	17	104	3	0.96	102	x	x	x
CCOC(=O)N1CCN(C(=O)c2ccc(Cn3c(=S)[nH]c4cc5c(cc4c3=O)OCO5)cc2)CC1	64*	6	42	35	0.57	74	59*	26*	26*
CN(C)S(=O)(=O)c1ccc(N2CCCC2)c(C(=O)Nc2nc(-c3cc(F)ccc3F)cs2)c1	4	7	96	5	1.2	96	x	x	x
CCN(CC)C(=O)COc1ccc2oc(-c3ccco3)cc(=O)c2c1	-21	21	118	17	1.4	95	x	x	x
COc1c(C)cc(C(=O)C2CCCN(C(=O)c3snnc3C)C2)cc1C (stereo not drawn)	2	43	97	10	x	95	x	x	x
CCCn1nc(C(=O)OCC(=O)c2c(N)n(C)c(=O)n(C)c2=O)c2ccccc2c1=O	49*	8	54	14	0.76	92	31	4	-2
O=C(c1ccc(Cn2c(=S)[nH]c3ccccc3c2=O)cc1)N1CCN(c2ccccn2)CC1	44*	12	59	31	0.75	79	35*	14	27*
Cc1[nH]c2ccccc2c1/C=N/Nc1ccc(F)cc1F	-14	17	113	-59	1.1	155*	x	x	x	STAT3 act-2=142*;NFkB act 2=108;STAT1 act-2=121*
Cc1ccc2c(c1)CCCN2C(=O)c1cccs1	6	9	94	-51	1.1	146*	x	x	x	STAT3 act-2=132;NFkB act 2=103;STAT1 act-2=107
CCOC(=O)N1CCN(c2ncnc3c2[nH]c2ccc(F)cc23)CC1	54*	19	50	34	0.28	73	61*	19*	37*
COc1ccc(CCNC(=O)Cn2c(=O)n(-c3ccc(F)cc3)c(=O)c3sccc32)cc1OC	50*	4	52	17	1.2	88	35*	4	6
Nc1ccc(-c2nc3c(Cl)cc(N)cc3[nH]2)cc1	41*	-63	62	26	0.38	79	30	35*	28*
Cc1ccc(C)c(/C(O)=C2\C(=O)C(=O)N(CCCN3CCOCC3)C2c2cccnc2)c1 (stereo not drawn)	12	3	89	5	1.4	99	x	x	x
CCOC(=O)c1cnn(-c2ncnc3sc(C)c(C)c23)c1N	6	24	95	-57	0.8	149*	x	x	x	STAT3 act-2=143*;NFkB act 2=101;STAT1 act-2=104
CC(=O)c1ccc(NC(=O)Nc2ccc3c(c2)nc(C)n3C)cc1	-33	41	128	14	1.9	91	x	x	x
Cc1ccc(CSc2nc3ccccc3cc2C=O)cc1	-1	-94	101	-104	2.2	193*	x	x	x	STAT3 act-2=153*;NFkB act 2=109;STAT1 act-2=102
Cn1nnnc1Sc1ncnc2scc(-c3ccc(F)cc3)c12	38*	0	66	0	1.8	102	50*	-18	-12
COc1cc(NC(=O)c2cc(C(C)C)on2)c(OC)cc1Cl	0	9	100	-69	0.96	168*	x	x	x	STAT3 act-2=152*;NFkB act 2=97;STAT1 act-2=104
CCOC(=O)C(=CNc1ccc(NC2=NCC(C)S2)cc1)C(=O)OCC (stereo not drawn)	60*	-33	46	15	0.9	90	59*	38*	21
Cc1cc(NC(=O)CN2CCOCC2)n(-c2nc3ccccc3s2)n1	1	-2	99	-77	0.59	165*	x	x	x	STAT3 act-2=146*;NFkB act 2=102;STAT1 act-2=99
Cc1ccc2nc3sc(-c4nnc(-c5ccccc5[N+](=O)[O-])o4)c(N)c3cc2c1	14	-5	89	28	0.9	82	x	x	x
CCOC(=O)c1c(C)c(C(=O)Nc2ccc3c(c2)OCCO3)c(C)n1C	-11	-7	111	6	1	100	x	x	x
COc1ccc(C(=O)N[C@H](C(=O)N2CCN(c3ccccc3F)CC2)C(C)C)cc1	1	4	99	-4	0.86	103	x	x	x
CCN(CC1CCCO1)C(=O)CCc1nnc(Cc2ccc3c(c2)OCO3)o1 (stereo not drawn)	5	11	96	11	1.3	95	x	x	x
COc1ccccc1CNc1ncnc2cc(Cl)ccc12	42*	-12	60	-8	0.91	113	38*	11	-15
CCOC(=O)C(=CNc1cc(C)nn1-c1ccccc1)C(=O)OCC	52*	-22	52	12	0.51	92	46*	0	6
O=S(=O)(NCCSc1ccccn1)c1ccc(Br)cc1	-6	11	104	2	1.1	101	x	x	x
